From PubChem BioAssay
VIM-2 inhibitor = inhibitors of Pseudomonas aeruginosa VIM-2 metallo-beta-lactamase | purified VIM-2, nitrocefin hydrolysis, epi-absorbance fluorescence | inhibition, % at 5.6 µM | 0.89% of 290,000 active;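 active = inhibition above the mean of all tested compounds plus 3 SD, cutoff set per screening run, cut at about 7.5% in these data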;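 also: red hydrolysis product quenches plate fluorescence so inhibitors raise well fluorescence; 0% = enzyme with DMSO and 100% = DMSO without enzyme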
PolyA inh = inhibitors of polyadenylation in S. cerevisiae; S. cerevisiae SKY197-pL101 polyadenylation reporter, beta-gal luminescence; efflux-impaired pdr1/pdr3 knockout yeast; score 100 = 6 SD above DMSO; activity score, % at 12 µM; 0.02% of 300,000 active; AID 1875;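 active = lowest replicate activity score at least 50, where 100 means six control SD above control mean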;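 also: yeast exposed to compound for 9 h at 30 °C; higher score means more reporter readthrough which indicates perturbed polyadenylation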
SUMO Mot1 rescue = SUMOylation pathway inhibition by Mot1-301 growth rescue; growth rescue, % at 18.8 µM; 1% of 320,000 active; S. cerevisiae Mot1-301 growth rescue, ATP luminescence, 38.5C; percent above DMSO median, 100 means doubled;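 active = every valid replicate shows activation above 250% relative to neutral control wells; inactive = the rest, any valid replicate at or below 250%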;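 also: OY570 slx delta 5 strain wells were the positive control but not used for scaling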
NALP3 yeast inh = blocks the NALP3 inflammasome reconstituted in yeast. Yeast reconstituted NLRP3/ASC/caspase-1, beta-gal luminescence, 24 h. inhibition, % at 10 µM. 0.39% of 330,000 active. AID 2825;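 active = inhibition of 50% or more; inactive = inhibition below 50%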;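 also: plate controls were induced DMSO wells for no effect and uninduced yeast grown without galactose for full effect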
IMP-1 inh-1 = inhibitors of Pseudomonas aeruginosa IMP-1 metallo-beta-lactamase. purified IMP-1, nitrocefin hydrolysis, epi-absorbance fluorescence. 0.45% of 290,000 active. inhibition, % at 5.6 µM. AID 1556;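 active = inhibition above the mean plus 3 SD of all compounds in the same screening run, cut at about 4.5% in these data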;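 also: 0% = IMP-1 with DMSO and 100% = DMSO wells lacking enzyme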
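System: purified IMP-1 / Input: IMP-1 dispensed at 0.2 nM / Medium: 50 mM HEPES pH 7.1, 50 µM ZnSO4, 0.05% Brij 35 / Timing: 15 min enzyme–compound preincubation, then 25 min nitrocefin reaction, 25 °C / Technique: plate fluorescence quenching by hydrolysis product, ex 480/em 530 nm / Repeats: singlicate testing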
NALP1 inh = NALP1 inhibition | S. cerevisiae NALP1/ASC/caspase-1 growth, X-gal OD620, 72 h | inhibition, % at 10 µM | 0.61% of 280,000 active | AID 2071; in the data active = inhibition mostly above about 24%, no sharp cut-off; inactive = mostly below about 32%
IMP-1 inh-2 = blocks IMP-1 metallo-beta-lactamase in VIM-2 selectivity screen. shares compounds with VIM-2 inhibitor. purified IMP-1, nitrocefin hydrolysis, epi-absorbance fluorescence. inhibition, % at 5.6 µM. 1,300 tested, under 10 active; call rule not given here;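 also: 0% = enzyme with vehicle and 100% = vehicle without enzyme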
VIM-2 FRET inh = inhibits VIM-2 in FRET assay to exclude epi-absorbance artifacts. 23% of 1,300 active. shares compounds with VIM-2 inhibitor. inhibition, % at 5.6 µM. AID 1857. purified VIM-2, CCF2 FRET substrate hydrolysis;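 active = inhibition above the mean of all tested compounds plus 3 SD, cut at about 19% in these data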;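 also: 0% = VIM-2 plus DMSO and 100% = no enzyme wells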
TEM-1 counter = selectivity counter-screen for VIM-2 inhibitors: E. coli TEM-1 inhibitors | Purified TEM-1, nitrocefin hydrolysis, epi-absorbance fluorescence | AID 1866 | 3% of 1,300 active | inhibition, % at 5.6 µM | shares compounds with VIM-2 inhibitor;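 active = inhibition above that campaign's mean inhibition plus 3 SD, cut at about 0.46% in these data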;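 also: 0% = TEM-1 with DMSO and 100% = TEM-1 with 100 µM potassium clavulanate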
Target sequence (P62593 whole entry, looked up): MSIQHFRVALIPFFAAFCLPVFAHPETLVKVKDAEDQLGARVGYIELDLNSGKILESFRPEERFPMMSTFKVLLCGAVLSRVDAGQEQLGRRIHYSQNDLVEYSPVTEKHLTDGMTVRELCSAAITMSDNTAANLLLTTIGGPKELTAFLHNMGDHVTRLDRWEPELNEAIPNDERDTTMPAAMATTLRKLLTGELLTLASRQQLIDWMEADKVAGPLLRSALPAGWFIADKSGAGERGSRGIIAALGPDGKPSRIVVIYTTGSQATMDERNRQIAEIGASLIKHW
VIM-2 confirm 2 = confirmation of P. aeruginosa VIM-2 metallo-beta-lactamase inhibitors; shares compounds with VIM-2 inhibitor; purified VIM-2, nitrocefin hydrolysis, epi-absorbance; inhibition, % at 5.6 µM; 96% of 1,300 active; AID 2187;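 active = inhibition of the VIM-2 beta-lactamase enzyme above about 11% from the earlier first-round screen, limit read from the data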;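 also: 0% = VIM-2 with DMSO and 100% = buffer wells without enzyme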
* = called active by the depositor. This is a sample that favours compounds with a hit; in the whole collection about 2.9% have one here.

What do the screens show for `CC(C)Cn1c(-c2ccco2)n[nH]c1=S`?
VIM-2 inhibitor: 17*; PolyA inh: 3; SUMO Mot1 rescue: 2; NALP3 yeast inh: 11; IMP-1 inh-1: -4; NALP1 inh: -6; IMP-1 inh-2: -3; VIM-2 FRET inh: 49*; TEM-1 counter: -8; VIM-2 confirm 2: 31*

How did C=C(C)CSc1cc(C)c(C#N)c2nc3ccccc3n12 do in these assays?
VIM-2 inhibitor: 17*; PolyA inh: -2; SUMO Mot1 rescue: 8; NALP3 yeast inh: 4; IMP-1 inh-1: 2; NALP1 inh: 5; IMP-1 inh-2: -3; VIM-2 FRET inh: 4; TEM-1 counter: -9; VIM-2 confirm 2: 21*

Results for CCN(C(=O)c1ccc(S(=O)(=O)N2CCC(C)CC2)cc1)C1CCS(=O)(=O)C1 (stereo unspecified) ?
PolyA inh: 12; SUMO Mot1 rescue: -2; NALP3 yeast inh: 11

Results for Cc1snc(SCc2ccc(F)cc2)c1C#N ?
VIM-2 inhibitor: 1; PolyA inh: 0; SUMO Mot1 rescue: 129; NALP3 yeast inh: 38; IMP-1 inh-1: 1; NALP1 inh: 13

How did Cc1sc2ncnc(NCCCn3ccnc3)c2c1C do in these assays?
VIM-2 inhibitor: 21*; PolyA inh: 9; SUMO Mot1 rescue: 0; NALP3 yeast inh: -6; IMP-1 inh-1: -3; NALP1 inh: 12; IMP-1 inh-2: -4; VIM-2 FRET inh: -4; TEM-1 counter: -7; VIM-2 confirm 2: 34*

Results for CCN(CC)CCNc1cc(C)c(C#N)c2nc3ccccc3n12 ?
VIM-2 inhibitor: 22*; PolyA inh: -5; SUMO Mot1 rescue: 24; NALP3 yeast inh: 24; IMP-1 inh-1: -3; NALP1 inh: 10; IMP-1 inh-2: -3; VIM-2 FRET inh: -8; TEM-1 counter: -6; VIM-2 confirm 2: 37*

How did CCCc1n[nH]c(=S)n1Cc1ccco1 do in these assays?
VIM-2 inhibitor: 17*; PolyA inh: 4; SUMO Mot1 rescue: 13; NALP3 yeast inh: 3; IMP-1 inh-1: -5; IMP-1 inh-2: -2; VIM-2 FRET inh: 40*; TEM-1 counter: -5; VIM-2 confirm 2: 25*

How did O=C(NCC(=O)N1CCN(c2ccccc2)CC1)c1cccs1 do in these assays?
VIM-2 inhibitor: -2; PolyA inh: 15; SUMO Mot1 rescue: 1; NALP3 yeast inh: 8; IMP-1 inh-1: -1; NALP1 inh: -2

Results for CC1(NC(=O)Cn2cc(C(F)(F)F)ccc2=O)CCS(=O)(=O)C1 (stereo unspecified) ?
SUMO Mot1 rescue: -11; NALP3 yeast inh: 0

What do the screens show for `Cc1cccc(N2N=C(C(=O)N3Cc4ccccc4CC3C(N)=O)CCC2=O)c1` (stereo unspecified)?
SUMO Mot1 rescue: 1; NALP3 yeast inh: 9

What do the screens show for `O=c1c2ccccc2[nH]c2ccc(O)cc12`?
VIM-2 inhibitor: 3; PolyA inh: -7; SUMO Mot1 rescue: -19; NALP3 yeast inh: 7; IMP-1 inh-1: 1; NALP1 inh: 15

Results for COC(=O)COc1ccc(-c2nn(C)c(=O)c3ccccc23)cc1 ?
VIM-2 inhibitor: 4; PolyA inh: 3; NALP3 yeast inh: 3; IMP-1 inh-1: -1; NALP1 inh: 5

Results for CC(Oc1ccc2c3c(c(=O)oc2c1)CCC3)C(=O)NC1CCN(Cc2ccccc2)CC1 (stereo unspecified) ?
VIM-2 inhibitor: 22*; PolyA inh: -6; SUMO Mot1 rescue: 2; NALP3 yeast inh: 14; IMP-1 inh-1: -3; NALP1 inh: 9; IMP-1 inh-2: -3; VIM-2 FRET inh: 2; TEM-1 counter: -6; VIM-2 confirm 2: 31*

What do the screens show for `CCn1cc(C(=O)NCCCN(C)C)c(=O)c2cc(F)c(N3CCN(C)CC3)cc21`?
VIM-2 inhibitor: 21*; PolyA inh: -2; SUMO Mot1 rescue: -18; NALP3 yeast inh: 1; IMP-1 inh-1: -7; IMP-1 inh-2: -3; VIM-2 FRET inh: 4; TEM-1 counter: -5; VIM-2 confirm 2: 36*

What do the screens show for `CN(C)S(=O)(=O)c1ccc(NC(=O)COc2ncnc3sccc23)cc1`?
VIM-2 inhibitor: 22*; PolyA inh: -9; SUMO Mot1 rescue: 3; NALP3 yeast inh: 16; IMP-1 inh-1: -2; NALP1 inh: -4; IMP-1 inh-2: -2; VIM-2 FRET inh: -4; TEM-1 counter: -4; VIM-2 confirm 2: 3

How did COc1cc(C(=O)O)c2c(c1C)OC(=O)c1c(C)cc(O)c(C=O)c1O2 do in these assays?
PolyA inh: 0; SUMO Mot1 rescue: 35; NALP3 yeast inh: 17

What do the screens show for `CCOC(=O)C1CCN(C(=O)COC(=O)C23CC4CC(CC(C4)C2)C3)CC1`?
SUMO Mot1 rescue: -9; NALP3 yeast inh: 13

Results for O=C(CSc1nnc(NC(=O)C2CC2)s1)NCc1ccco1 ?
VIM-2 inhibitor: 0; PolyA inh: -7; SUMO Mot1 rescue: 10; NALP3 yeast inh: 8; IMP-1 inh-1: -2; NALP1 inh: 8

How did O=C(CSc1nnc(NC(=O)c2cccc(F)c2)s1)NCc1ccco1 do in these assays?
VIM-2 inhibitor: 33*; PolyA inh: -10; SUMO Mot1 rescue: 7; NALP3 yeast inh: 4; IMP-1 inh-1: -2; NALP1 inh: 6; IMP-1 inh-2: -4; VIM-2 FRET inh: 54*; TEM-1 counter: -4; VIM-2 confirm 2: 39*

What do the screens show for `O=C(COc1ccc2c3c(c(=O)oc2c1)CCC3)NCc1cccnc1`?
VIM-2 inhibitor: 17*; PolyA inh: 6; SUMO Mot1 rescue: 8; NALP3 yeast inh: 23; IMP-1 inh-1: -3; NALP1 inh: 4; IMP-1 inh-2: -3; VIM-2 FRET inh: -1; TEM-1 counter: -6; VIM-2 confirm 2: 27*
